For one test, the system named is Aedes aegypti. Description: Insecticidal activity against larvae of Aedes aegypti assessed as mortality after 3 days by high-throughput screening assay. Type of test: functional, organism-based. Put shortly:
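One-day-old larvae placed in 96-well plates pre-treated with 6 μg/well, applied in 15 μl DMSO-acetone-water (1:1:8) and dried. Plates lidded, held at room temperature, mortality graded 3 days post-treatment. Six replicates per treatment.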

The subject of test [1] is Spodoptera exigua. Description: Insecticidal activity against second-instar larval stage of Spodoptera exigua fed with artificial diet containing compound assessed as mortality at 50 ug/cm2 after 5 days by diet-based secondary assay. To be noted: 120 h. Type of test: functional. Put shortly:
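Second-instar larvae on 128-well trays with 1 mL diet dosed at 50 μg/cm2, eight wells per treatment under clear plastic. Percent mortality averaged over the eight wells, scored 5 days after assay start; tested only on primary-screen hits (>67% mortality).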

Test [2] relates to Spodoptera exigua. Description: Insecticidal activity against larvae of Spodoptera exigua fed with artificial diet containing compound assessed as mortality after 6 days by high-throughput screening assay. Details: concentration or dose not given beside the values. Type of test: functional. Put shortly:
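Artificial diet (100 μl/well, 96-well) pretreated with 12 μg compound in 30 μl DMSO-acetone-water (2:1:7), dried several hours, then seeded with eggs. Plates covered, kept in dark at 29°C, mortality recorded 6 days post-treatment. Six replicates per treatment.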

A further test relates to Helicoverpa zea. Description: Insecticidal activity against second-instar larval stage of Helicoverpa zea (corn earworm) fed with artificial diet containing compound assessed as mortality after 5 days by diet-based secondary assay. Type of test: functional, organism-based. A digest of the protocol: (§1)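 Follow-up for primary-screen hits (>67% mortality): 128-well diet trays, 1 mL diet containing selected dosages, second-instar larvae. Wells covered with clear plastic, eight wells per treatment, percent mortality averaged over eight wells at 5 days. Approximate LC50 estimated by probit analysis.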

Test [3] concerns Spodoptera exigua. Nature of the test: Insecticidal activity against second-instar larval stage of Spodoptera exigua fed with artificial diet containing compound assessed as mortality after 5 days by diet-based secondary assay. Type of test: functional. A digest of the protocol:
as §1

Active and inactive are the calls of the source.

Consider `Cc1cc(C)cc(SCc2noc(C(=O)NCc3ccccc3)c2C(=O)NCc2ccccc2)c1`, for which the mortality result in the test with Aedes aegypti and with Helicoverpa zea was “inactive” throughout. In the test with Spodoptera exigua [1], the mortality at 50 µg/cm2 was 0%. Moreover, the mortality with Spodoptera exigua [2] was found to be 83%.

As to `CCCNC(=O)c1c(CS(=O)(=O)c2ccc(Cl)cc2)noc1C(=O)NCc1ccccc1`, the mortality result in the test with Aedes aegypti and in the test with Helicoverpa zea was “inactive” in each case. Also, the mortality at 50 µg/cm2 with Spodoptera exigua [1] came to 0%. In addition, in the test with Spodoptera exigua [2], the mortality amounted to 100%.

In the case of `CC(C)CCNC(=O)c1onc(CSc2ccc(Cl)cc2)c1C(=O)NCCC(C)C`, the mortality result in the test with Aedes aegypti and in the test on Helicoverpa zea was “inactive” throughout. The mortality at 50 µg/cm2 in the test with Spodoptera exigua [1] is 0%. In addition, the mortality in the test on Spodoptera exigua [2] amounted to 100%.

Take `C=CCNC(=O)c1onc(CS(=O)(=O)c2ccc(Cl)cc2)c1C(=O)NCC=C`: the mortality entry in the test on Aedes aegypti and with Helicoverpa zea was “inactive” throughout. Further, the mortality at 50 µg/cm2 with Spodoptera exigua [1] was determined as 0%. Besides, the mortality with Spodoptera exigua [2] was found to be 100%.

For `CCCCNC(=O)c1c(CSc2ccccc2)noc1C(=O)NCc1ccccc1`, the mortality result in the test on Aedes aegypti and in the test on Helicoverpa zea was “inactive” each time. In the test on Spodoptera exigua [1], the mortality at 50 µg/cm2 was found to be 0%. For the same molecule, the mortality with Spodoptera exigua [2] is reported as 100%.

As for `CC(C)NC(=O)c1onc(CS(=O)(=O)c2ccccc2)c1C(=O)NC(C)C`, the mortality entry with Aedes aegypti and in the test with Helicoverpa zea was “inactive” each time. Moreover, the mortality at 50 µg/cm2 with Spodoptera exigua [1] amounted to 0%. Besides, the mortality with Spodoptera exigua [2] worked out at 100%.

For `CC(C)NC(=O)c1c(CSc2ccc(Cl)cc2)noc1C(=O)NCc1ccccc1`, the mortality result in the test with Aedes aegypti and with Helicoverpa zea was “inactive” each time. Moreover, the mortality at 50 µg/cm2 in the test with Spodoptera exigua [1] amounted to 0%. The mortality in the test with Spodoptera exigua [2] was 100%.

On to `COCCNC(=O)c1onc(CS(=O)(=O)c2ccccc2)c1C(=O)NCCOC`, for which, in the test with Spodoptera exigua [3], the LC50 was found to be 19 microg/cm2. For the same molecule, the mortality entry in the test with Aedes aegypti and in the test with Helicoverpa zea was “inactive” throughout. Also, the mortality at 50 µg/cm2 in the test with Spodoptera exigua [1] is 75%. Further, the mortality in the test with Spodoptera exigua [2] is reported as 83%.

Take `COCCNC(=O)c1onc(CSc2ccccc2)c1C(=O)NCCOC`: the mortality entry with Aedes aegypti and with Helicoverpa zea was “inactive” each time. The mortality at 50 µg/cm2 in the test with Spodoptera exigua [1] is 0%. In addition, the mortality in the test on Spodoptera exigua [2] was 83%.

Turning to `CCCCNC(=O)c1onc(CS(=O)(=O)c2ccccc2)c1C(=O)NCCCC`, the LC50 in the test on Spodoptera exigua [3] came to 30 microg/cm2. Moreover, the mortality result in the test on Aedes aegypti and with Helicoverpa zea was “inactive” each time. In addition, the mortality at 50 µg/cm2 with Spodoptera exigua [1] is 75%. Also, in the test with Spodoptera exigua [2], the mortality amounted to 100%.

For the molecule `CC(C)NC(=O)c1c(CSc2ccccc2)noc1C(=O)NCc1ccccc1`, the mortality entry in the test with Aedes aegypti and in the test with Helicoverpa zea was “inactive” throughout. Further, in the test with Spodoptera exigua [1], the mortality at 50 µg/cm2 amounted to 0%. In the test with Spodoptera exigua [2], the mortality turned out to be 83%.

With `CC(C)NC(=O)c1onc(CSc2ccc(Cl)cc2)c1C(=O)NC(C)C`, the mortality entry in the test on Aedes aegypti and in the test with Helicoverpa zea was “inactive” in each case. The mortality at 50 µg/cm2 in the test on Spodoptera exigua [1] came to 0%. The mortality in the test with Spodoptera exigua [2] is listed as 83%.

On to `C=CCNC(=O)c1c(CS(=O)(=O)c2ccccc2)noc1C(=O)NCc1ccccc1`, for which the mortality result in the test on Aedes aegypti and with Helicoverpa zea was “inactive” in each case. Besides, in the test on Spodoptera exigua [1], the mortality at 50 µg/cm2 was 0%. In addition, in the test with Spodoptera exigua [2], the mortality was 100%.

As for `CC[C@H]1CCC[C@H](O[C@H]2CC[C@H](N(C)C)[C@@H](C)O2)[C@@H](C)C(=O)C2=C[C@@H]3[C@@H](C=C(C)[C@@H]4C[C@@H](O[C@@H]5O[C@@H](C)[C@H](OC)[C@@H](OC)[C@H]5OC)C[C@@H]34)[C@@H]2CC(=O)O1.CC[C@H]1CCC[C@H](O[C@H]2CC[C@H](N(C)C)[C@@H](C)O2)[C@@H](C)C(=O)C2=C[C@@H]3[C@@H](C=C[C@@H]4C[C@@H](O[C@@H]5O[C@@H](C)[C@H](OC)[C@@H](OC)[C@H]5OC)C[C@@H]34)[C@@H]2CC(=O)O1`, in the test with Spodoptera exigua [3], the LC50 came out at 0.06 microg/cm2.

Take `CC(C)NC(=O)c1onc(CS(=O)(=O)c2ccc(Cl)cc2)c1C(=O)NC(C)C`: the mortality entry in the test on Aedes aegypti and in the test on Helicoverpa zea was “inactive” each time. Moreover, in the test on Spodoptera exigua [1], the mortality at 50 µg/cm2 is 0%. The mortality in the test with Spodoptera exigua [2] is on record as 97%.

As for `CCCNC(=O)c1onc(CS(=O)(=O)c2ccc(Cl)cc2)c1C(=O)NCCC`, the mortality entry in the test with Aedes aegypti and in the test with Helicoverpa zea was “inactive” in each case. Besides, the mortality at 50 µg/cm2 with Spodoptera exigua [1] was found to be 0%. Also, the mortality with Spodoptera exigua [2] was 83%.

Take `C=CCNC(=O)c1c(CS(=O)(=O)c2ccc(Cl)cc2)noc1C(=O)NCc1ccccc1`: the mortality entry in the test with Aedes aegypti and in the test with Helicoverpa zea was “inactive” each time. Moreover, the mortality at 50 µg/cm2 in the test on Spodoptera exigua [1] was determined as 38%. For the same molecule, the mortality in the test on Spodoptera exigua [2] is on record as 100%.

`CCCCNC(=O)c1c(CSc2ccc(Cl)cc2)noc1C(=O)NCc1ccccc1`: the mortality entry in the test with Aedes aegypti and with Helicoverpa zea was “inactive” each time. In the test on Spodoptera exigua [1], the mortality at 50 µg/cm2 was determined as 0%. Moreover, the mortality in the test with Spodoptera exigua [2] is given as 83%.

In the case of `C=CCNC(=O)c1onc(CS(=O)(=O)c2ccccc2)c1C(=O)NCC=C`, the mortality entry in the test on Aedes aegypti and in the test on Helicoverpa zea was “inactive” each time. For the same molecule, the mortality at 50 µg/cm2 in the test with Spodoptera exigua [1] turned out to be 0%. Moreover, in the test with Spodoptera exigua [2], the mortality worked out at 100%.

With `C=CCNC(=O)c1c(CSc2ccc(Cl)cc2)noc1C(=O)NCc1ccccc1`, the mortality result with Aedes aegypti and in the test with Helicoverpa zea was “inactive” in each case. In addition, in the test with Spodoptera exigua [1], the mortality at 50 µg/cm2 is 0%. Moreover, in the test on Spodoptera exigua [2], the mortality came to 83%.

With `COCCNC(=O)c1onc(CSc2ccc(Cl)cc2)c1C(=O)NCCOC`, the mortality entry with Aedes aegypti and in the test on Helicoverpa zea was “inactive” in each case. Besides, in the test with Spodoptera exigua [1], the mortality at 50 µg/cm2 turned out to be 0%. In addition, in the test with Spodoptera exigua [2], the mortality is 83%.

Take `CCCCNC(=O)c1onc(CS(=O)(=O)c2ccc(Cl)cc2)c1C(=O)NCCCC`: the mortality entry with Aedes aegypti and in the test with Helicoverpa zea was “inactive” in each case. Moreover, the mortality at 50 µg/cm2 in the test with Spodoptera exigua [1] was 0%. In addition, the mortality in the test with Spodoptera exigua [2] came out at 100%.

Take `CCCNC(=O)c1c(CS(=O)(=O)c2ccccc2)noc1C(=O)NCc1ccccc1`: the mortality entry in the test on Aedes aegypti and in the test with Helicoverpa zea was “inactive” throughout. Further, the mortality at 50 µg/cm2 with Spodoptera exigua [1] is 0%. Moreover, the mortality with Spodoptera exigua [2] is 100%.

On to `CCCNC(=O)c1c(CSc2ccccc2)noc1C(=O)NCc1ccccc1`, for which the mortality result in the test with Aedes aegypti and with Helicoverpa zea was “inactive” in each case. Moreover, the mortality at 50 µg/cm2 with Spodoptera exigua [1] was found to be 38%. In addition, the mortality in the test with Spodoptera exigua [2] is listed as 83%.

The record behind these values is ChEMBL document CHEMBL3046721, “3-(Arylthiomethyl)isoxazole-4,5-dicarboxamides: chemoselective nucleophilic chemistry and insecticidal activity” (2009).
